The target of test [1] is T1, Serine/threonine-protein kinase Chk1 (Homo sapiens) (UniProt O14757).
T1 sequence (whole entry): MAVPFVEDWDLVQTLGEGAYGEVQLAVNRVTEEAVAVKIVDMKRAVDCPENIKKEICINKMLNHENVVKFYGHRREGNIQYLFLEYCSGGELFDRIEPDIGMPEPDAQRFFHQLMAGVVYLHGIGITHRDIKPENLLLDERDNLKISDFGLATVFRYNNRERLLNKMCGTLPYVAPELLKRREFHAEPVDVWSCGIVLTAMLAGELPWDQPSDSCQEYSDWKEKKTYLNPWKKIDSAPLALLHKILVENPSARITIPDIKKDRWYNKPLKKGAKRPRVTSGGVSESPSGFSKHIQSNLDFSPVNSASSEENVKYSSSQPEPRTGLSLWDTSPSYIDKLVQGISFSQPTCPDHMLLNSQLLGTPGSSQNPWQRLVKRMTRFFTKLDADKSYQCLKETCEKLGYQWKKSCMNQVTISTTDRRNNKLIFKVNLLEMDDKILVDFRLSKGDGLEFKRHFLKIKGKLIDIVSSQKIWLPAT
Briefly: Inhibition of CHK1 assessed as residual activity at 10 uM by Cherenkov counting relative to control in presence of 20 uM ATP. Put shortly: (§1)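 Single-point profiling at 10 µM in a panel of 78 protein kinases. Kinase activity is expressed as a percentage relative to control assays without compound.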

In test [2] the target is Proto-oncogene tyrosine-protein kinase Src (Homo sapiens) (UniProt P12931). Briefly: Inhibition of Src assessed as residual activity at 10 uM by Cherenkov counting relative to control in presence of 50 uM ATP. The essentials:
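Single-concentration profiling at 10 μM in a 78-kinase panel. Kinase activity is expressed as a percentage of control assays run without compound.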

For test [3], the target named is Ribosomal protein S6 kinase alpha-5 (Homo sapiens) (UniProt O75582). Briefly: Inhibition of MSK1 assessed as residual activity at 10 uM by Cherenkov counting relative to control in presence of 20 uM ATP.
Test [4] has as its target Serine/threonine-protein kinase PAK 6 (Homo sapiens) (UniProt Q9NQU5). Briefly: Inhibition of PAK6 assessed as residual activity at 10 uM by Cherenkov counting relative to control in presence of 20 uM ATP.
Test [5] has as its target Homeodomain-interacting protein kinase 2 (Homo sapiens) (UniProt Q9H2X6). Briefly: Inhibition of HIPK2 assessed as residual activity at 10 uM by Cherenkov counting relative to control in presence of 5 uM ATP. The essentials: as §1
Test [6] can be described thus: Inhibition of AMPK assessed as residual activity at 10 uM by Cherenkov counting relative to control in presence of 50 uM ATP. Put shortly:
as §1

Test [7] has as its target Casein kinase I isoform delta (Rattus norvegicus, UniProt Q06486). Briefly: Inhibition of GST-fused rat CK1delta by Cherenkov counting in presence of 20 uM ATP.
For test [8], the target named is Calcium/calmodulin-dependent protein kinase kinase 2 (Homo sapiens) (UniProt Q96RR4). Briefly: Inhibition of CAMKKbeta assessed as residual activity at 0.1 uM by Cherenkov counting relative to control. The essentials:
(§2)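 Single-concentration screen at 0.1 µM across a panel of 76 protein kinases. Each kinase was run at an ATP concentration approximating its ATP Km. Results are % mean residual activity versus control assays without compound (n = 3 ± SD).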

In test [9] the target is Homeodomain-interacting protein kinase 2 (Homo sapiens) (UniProt Q9H2X6). Briefly: Inhibition of HIPK2 assessed as residual activity at 0.1 uM by Cherenkov counting relative to control in presence of 5 uM ATP. Put shortly: as §2
Sequence of Homeodomain-interacting protein kinase 2 (Homo sapiens) (Q9H2X6 whole entry, looked up): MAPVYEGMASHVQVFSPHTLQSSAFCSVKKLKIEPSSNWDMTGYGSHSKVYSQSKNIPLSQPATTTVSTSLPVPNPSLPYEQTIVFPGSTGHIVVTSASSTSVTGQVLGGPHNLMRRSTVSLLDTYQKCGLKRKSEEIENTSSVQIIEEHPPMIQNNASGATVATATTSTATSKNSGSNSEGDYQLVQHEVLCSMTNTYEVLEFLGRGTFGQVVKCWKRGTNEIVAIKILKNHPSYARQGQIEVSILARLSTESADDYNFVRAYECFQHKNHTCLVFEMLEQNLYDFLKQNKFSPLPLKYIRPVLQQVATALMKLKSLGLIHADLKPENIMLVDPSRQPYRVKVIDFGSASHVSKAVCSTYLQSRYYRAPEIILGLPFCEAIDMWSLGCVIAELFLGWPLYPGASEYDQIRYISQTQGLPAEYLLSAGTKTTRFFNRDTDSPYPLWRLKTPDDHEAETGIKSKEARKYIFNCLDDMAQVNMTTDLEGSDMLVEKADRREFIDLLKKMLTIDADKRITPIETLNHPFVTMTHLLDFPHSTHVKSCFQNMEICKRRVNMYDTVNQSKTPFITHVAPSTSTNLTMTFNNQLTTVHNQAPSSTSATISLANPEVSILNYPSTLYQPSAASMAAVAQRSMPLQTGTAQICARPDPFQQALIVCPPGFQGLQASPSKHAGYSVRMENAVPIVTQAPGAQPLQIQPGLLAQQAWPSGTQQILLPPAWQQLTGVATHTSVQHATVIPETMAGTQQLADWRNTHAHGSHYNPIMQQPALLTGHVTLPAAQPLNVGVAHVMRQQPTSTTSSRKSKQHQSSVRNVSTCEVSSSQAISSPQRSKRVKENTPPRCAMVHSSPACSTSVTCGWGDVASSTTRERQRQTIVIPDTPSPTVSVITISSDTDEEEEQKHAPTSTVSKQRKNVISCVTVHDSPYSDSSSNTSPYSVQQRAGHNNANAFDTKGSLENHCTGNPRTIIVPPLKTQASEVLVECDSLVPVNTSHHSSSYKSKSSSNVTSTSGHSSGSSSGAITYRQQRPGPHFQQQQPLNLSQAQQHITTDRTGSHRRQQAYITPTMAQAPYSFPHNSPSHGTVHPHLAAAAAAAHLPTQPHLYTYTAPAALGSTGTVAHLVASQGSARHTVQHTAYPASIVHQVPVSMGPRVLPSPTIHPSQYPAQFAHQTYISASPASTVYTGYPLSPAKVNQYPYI
Test [10] addresses T2, Inhibitor of nuclear factor kappa-B kinase subunit beta (Homo sapiens) (UniProt O14920).
T2 sequence (whole entry): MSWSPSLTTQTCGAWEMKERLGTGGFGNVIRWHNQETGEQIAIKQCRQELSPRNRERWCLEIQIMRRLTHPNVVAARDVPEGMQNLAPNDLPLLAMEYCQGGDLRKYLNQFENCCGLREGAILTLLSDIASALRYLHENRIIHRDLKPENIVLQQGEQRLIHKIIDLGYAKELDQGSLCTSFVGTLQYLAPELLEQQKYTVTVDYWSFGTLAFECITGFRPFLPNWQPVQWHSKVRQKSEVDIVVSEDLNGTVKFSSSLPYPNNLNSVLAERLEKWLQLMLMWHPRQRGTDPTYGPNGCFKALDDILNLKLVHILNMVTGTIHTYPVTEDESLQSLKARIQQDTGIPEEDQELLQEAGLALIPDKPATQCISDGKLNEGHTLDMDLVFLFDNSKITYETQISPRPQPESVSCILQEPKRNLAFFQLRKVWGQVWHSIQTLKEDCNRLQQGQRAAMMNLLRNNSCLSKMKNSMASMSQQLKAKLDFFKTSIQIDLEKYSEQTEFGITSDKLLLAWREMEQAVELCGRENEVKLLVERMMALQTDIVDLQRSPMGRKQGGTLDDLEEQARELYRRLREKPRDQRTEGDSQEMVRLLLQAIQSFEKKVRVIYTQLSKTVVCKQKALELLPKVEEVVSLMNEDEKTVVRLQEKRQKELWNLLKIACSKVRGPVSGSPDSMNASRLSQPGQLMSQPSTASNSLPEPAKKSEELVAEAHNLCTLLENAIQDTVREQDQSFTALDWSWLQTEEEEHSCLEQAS
Briefly: Inhibition of IKK-beta assessed as residual activity at 0.1 uM by Cherenkov counting relative to control in presence of 5 uM ATP. Put shortly: as §2

For test [11], the target named is Casein kinase I isoform epsilon (Homo sapiens, UniProt P49674). Briefly: Inhibition of recombinant CK1epsilon by Cherenkov counting in presence of 20 uM ATP.
Sequence of Casein kinase I isoform epsilon (P49674 whole entry, canonical isoform): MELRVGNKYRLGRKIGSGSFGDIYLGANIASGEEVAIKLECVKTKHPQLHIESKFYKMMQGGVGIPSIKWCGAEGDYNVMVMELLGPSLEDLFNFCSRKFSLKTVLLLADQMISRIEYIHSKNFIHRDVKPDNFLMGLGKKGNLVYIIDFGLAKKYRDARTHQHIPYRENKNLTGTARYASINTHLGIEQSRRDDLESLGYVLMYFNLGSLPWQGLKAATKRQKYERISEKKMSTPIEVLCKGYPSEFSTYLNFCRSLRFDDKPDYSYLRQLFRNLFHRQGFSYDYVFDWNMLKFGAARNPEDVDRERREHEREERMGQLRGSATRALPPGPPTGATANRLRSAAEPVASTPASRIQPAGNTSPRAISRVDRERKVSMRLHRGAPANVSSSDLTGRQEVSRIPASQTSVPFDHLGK
Test [12] addresses RAC-beta serine/threonine-protein kinase (Homo sapiens) (UniProt P31751). Briefly: Inhibition of PKBbeta assessed as residual activity at 0.1 uM by Cherenkov counting relative to control in presence of 50 uM ATP. The essentials:
(§3)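 Single-concentration screen at 0.1 μM in a 76-kinase panel. ATP for each kinase was set near its Km for ATP. Residual activity is given as a percentage of control assays without compound, mean of n = 3 ± SD.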

Test [13] has as its target Protein kinase C alpha type (Homo sapiens) (UniProt P17252). Briefly: Inhibition of PKCalpha assessed as residual activity at 0.1 uM by Cherenkov counting relative to control in presence of 20 uM ATP. The essentials: as §3
Test [14] addresses Tyrosine-protein kinase Lck (Homo sapiens) (UniProt P06239). Briefly: Inhibition of Lck assessed as residual activity at 0.1 uM by Cherenkov counting relative to control in presence of 50 uM ATP. The essentials: (§4)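 Single-concentration selectivity screen at 0.1 μM against a panel of 76 protein kinases. Each kinase was run at an ATP level approximating its Km for ATP. Output is mean residual activity as % of the control assay without compound, n = 3 ± SD.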

For test [15], the target named is MAP kinase-activated protein kinase 2 (Homo sapiens) (UniProt P49137). Briefly: Inhibition of MAPKAPK2 assessed as residual activity at 0.1 uM by Cherenkov counting relative to control in presence of 20 uM ATP. The essentials:
as §4

Test [16] concerns the target Tyrosine-protein kinase SYK (Homo sapiens) (UniProt P43405). Briefly: Inhibition of SYK assessed as residual activity at 0.1 uM by Cherenkov counting relative to control in presence of 20 uM ATP. Put shortly: as §3

Data on 4 compounds can be found in ChEMBL document CHEMBL1155278, “3,4-Diaryl-isoxazoles and -imidazoles as potent dual inhibitors of p38alpha mitogen activated protein kinase and casein kinase 1delta” (J Med Chem, 2009).

Broadly, the IC50 is the point on the concentration scale where inhibition reaches its midpoint.

Sequence of Casein kinase I isoform delta (Q06486 whole entry, the tested form may be a part, canonical isoform): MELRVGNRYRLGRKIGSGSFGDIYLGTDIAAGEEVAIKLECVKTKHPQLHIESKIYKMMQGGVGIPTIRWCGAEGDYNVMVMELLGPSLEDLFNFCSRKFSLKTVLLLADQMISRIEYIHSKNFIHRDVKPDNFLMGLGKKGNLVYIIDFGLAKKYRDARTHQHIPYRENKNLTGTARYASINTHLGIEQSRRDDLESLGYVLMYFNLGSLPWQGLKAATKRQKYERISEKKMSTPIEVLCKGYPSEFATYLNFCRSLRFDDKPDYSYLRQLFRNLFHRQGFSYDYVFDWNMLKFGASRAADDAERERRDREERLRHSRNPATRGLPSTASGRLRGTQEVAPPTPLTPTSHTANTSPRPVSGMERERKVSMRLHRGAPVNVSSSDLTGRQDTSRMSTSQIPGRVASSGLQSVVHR
Sequence of Proto-oncogene tyrosine-protein kinase Src (Homo sapiens) (P12931 2-536 limits assumed): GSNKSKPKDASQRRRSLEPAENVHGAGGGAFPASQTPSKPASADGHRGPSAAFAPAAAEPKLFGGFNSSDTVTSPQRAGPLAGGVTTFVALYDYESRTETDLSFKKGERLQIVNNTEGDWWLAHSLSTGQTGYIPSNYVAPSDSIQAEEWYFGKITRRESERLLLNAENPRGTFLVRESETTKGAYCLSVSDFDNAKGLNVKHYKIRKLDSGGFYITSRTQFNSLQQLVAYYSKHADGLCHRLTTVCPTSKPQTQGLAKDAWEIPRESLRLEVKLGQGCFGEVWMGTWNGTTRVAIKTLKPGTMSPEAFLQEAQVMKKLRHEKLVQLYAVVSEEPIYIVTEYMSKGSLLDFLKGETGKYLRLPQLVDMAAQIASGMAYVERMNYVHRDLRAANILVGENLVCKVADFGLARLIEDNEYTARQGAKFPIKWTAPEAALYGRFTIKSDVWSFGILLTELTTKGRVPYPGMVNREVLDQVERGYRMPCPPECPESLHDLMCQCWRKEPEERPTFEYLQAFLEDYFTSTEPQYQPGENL
Sequence of MAP kinase-activated protein kinase 2 (Homo sapiens) (P49137 whole entry, looked up): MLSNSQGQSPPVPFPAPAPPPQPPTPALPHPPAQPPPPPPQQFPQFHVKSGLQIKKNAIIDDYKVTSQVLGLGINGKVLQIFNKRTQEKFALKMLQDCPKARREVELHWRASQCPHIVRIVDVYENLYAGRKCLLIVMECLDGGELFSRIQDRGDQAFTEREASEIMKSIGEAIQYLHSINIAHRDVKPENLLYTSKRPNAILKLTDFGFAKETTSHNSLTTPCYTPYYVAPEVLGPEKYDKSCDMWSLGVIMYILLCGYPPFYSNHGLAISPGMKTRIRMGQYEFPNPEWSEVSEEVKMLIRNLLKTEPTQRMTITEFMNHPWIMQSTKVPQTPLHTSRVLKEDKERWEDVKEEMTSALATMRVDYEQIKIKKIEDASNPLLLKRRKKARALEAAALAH
Sequence of Serine/threonine-protein kinase PAK 6 (Homo sapiens) (Q9NQU5 whole entry, looked up): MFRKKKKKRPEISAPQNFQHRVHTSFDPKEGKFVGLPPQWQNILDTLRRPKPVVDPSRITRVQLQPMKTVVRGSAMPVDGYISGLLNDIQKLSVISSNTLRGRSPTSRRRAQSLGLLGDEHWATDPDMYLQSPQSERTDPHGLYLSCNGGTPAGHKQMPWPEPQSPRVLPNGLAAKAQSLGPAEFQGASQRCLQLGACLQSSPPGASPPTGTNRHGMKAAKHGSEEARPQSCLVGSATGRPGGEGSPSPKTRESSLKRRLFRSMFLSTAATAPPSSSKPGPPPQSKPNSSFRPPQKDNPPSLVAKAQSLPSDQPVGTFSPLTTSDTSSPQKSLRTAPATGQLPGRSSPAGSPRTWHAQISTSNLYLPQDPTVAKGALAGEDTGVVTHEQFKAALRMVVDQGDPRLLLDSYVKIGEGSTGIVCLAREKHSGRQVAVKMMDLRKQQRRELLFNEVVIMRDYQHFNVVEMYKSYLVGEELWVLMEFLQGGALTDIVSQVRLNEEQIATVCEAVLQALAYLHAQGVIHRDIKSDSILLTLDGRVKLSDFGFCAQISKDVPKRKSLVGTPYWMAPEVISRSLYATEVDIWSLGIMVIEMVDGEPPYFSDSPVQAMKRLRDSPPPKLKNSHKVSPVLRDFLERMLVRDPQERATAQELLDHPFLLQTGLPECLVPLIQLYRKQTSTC
Sequence of RAC-beta serine/threonine-protein kinase (Homo sapiens) (P31751 whole entry): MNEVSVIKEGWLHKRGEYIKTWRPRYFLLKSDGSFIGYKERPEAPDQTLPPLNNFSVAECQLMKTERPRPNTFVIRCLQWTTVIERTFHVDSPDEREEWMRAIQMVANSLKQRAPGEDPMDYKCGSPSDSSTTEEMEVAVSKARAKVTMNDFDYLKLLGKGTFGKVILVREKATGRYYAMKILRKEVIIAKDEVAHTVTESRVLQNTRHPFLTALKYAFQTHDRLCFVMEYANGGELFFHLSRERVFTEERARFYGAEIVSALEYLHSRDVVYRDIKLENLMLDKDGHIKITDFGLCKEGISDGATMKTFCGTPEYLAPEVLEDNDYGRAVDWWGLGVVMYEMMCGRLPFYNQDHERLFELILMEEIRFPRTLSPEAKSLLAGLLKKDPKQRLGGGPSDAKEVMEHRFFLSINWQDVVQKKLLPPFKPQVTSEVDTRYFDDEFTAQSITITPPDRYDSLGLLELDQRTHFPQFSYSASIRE

As to `CC(C)c1noc(-c2ccc(F)cc2)c1-c1ccncc1`, the Activity was 102% in test [1]; 90% in test [2]; 113% in [3]; 102% in test [4]; 103% in test [5]; 73% in test [6].
Turning to `CC(C)c1onc(-c2ccc(F)cc2)c1-c1ccncc1`, the Activity was 91% in test [1]; 72% in [2]; 95% in test [3]; 100% in test [4]; 103% in test [5]; 88% in [6]. Moreover, the IC50 in test [7] amounted to 230 nM.
On to `COc1ccc(/C=C/C(=O)Nc2cc(-c3[nH]c(SC)nc3-c3ccc(F)cc3)ccn2)c(OC)c1`, for which the Activity in test [8] was determined as 88%; in [9], 94%; in [10] it was 84%; in [12], 98%; in [13], 110%; in [14], 50%. Moreover, the Activity amounted to 82% in test [15] and 86% in [16]. Besides, the IC50 in test [11] came to 73 nM; in test [7] it was 5 nM.
`COc1ccc(/C=C/C(=O)Nc2cc(-c3[nH]c([S+](C)[O-])nc3-c3ccc(F)cc3)ccn2)c(OC)c1` (stereo not drawn): the Activity amounted to 92% in test [8]; 104% in test [9]; 87% in test [10]; 100% in test [12]; 103% in test [13]; 74% in test [14]. Further, the Activity is 78% in test [15] and 86% in test [16]. Besides, the IC50 stood at 447 nM in test [11] and 11 nM in test [7].
